Experimental findings from ChEMBL document CHEMBL1135937, “Further studies on conformationally constrained tricyclic tropane analogues and their uptake inhibition at monoamine transporter sites: synthesis of (Z)-9-(substituted arylmethylene)-7-azatricyclo[4.3.1.0(3,7)]decanes as a novel class of serotonin transporter inhibitors” (J Med Chem, 2002) are described below.

Assay [1] has as its target Sodium-dependent dopamine transporter (Rattus norvegicus, UniProt P23977). Nature of the assay: Ability to inhibit high affinity reuptake of [3H]DA from dopamine transporter into nerve endings synaptosomes. In kind it is subcellular, Brain. A digest of the protocol:
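Rat striatal P2 synaptosomes in modified KRH buffer (pH 7.4, with nialamide), preincubated with drug for 30 min at 4 °C, then 15 min at 37 °C. Uptake of [3H]DA (~5 nM final) ran for 5 min and was stopped by cold Na-free buffer and filtration. IC50 from six concentrations in triplicate; Ki by Cheng–Prusoff, 2–4 experiments.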

Assay [2] is described as follows: Uptake ratio Ki of norepinephrine relative to serotonin (5-HT) at monoamine transporter.
Assay [3] concerns the target Sodium-dependent serotonin transporter (Rattus norvegicus, UniProt P31652). Nature of the assay: Inhibition of high affinity re-uptake of [3H]5-HT (serotonin) into nerve ending synaptosomes. In kind it is subcellular, Brain. The gist of the method: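 Synaptosomes (P2) from rat midbrain in modified KRH buffer (pH 7.4, with nialamide), preincubated with drug for 30 min at 4 °C, then 15 min at 37 °C. [3H]5-HT (~5 nM final) uptake ran for 5 min, then filtration and scintillation counting. IC50 from six concentrations in triplicate; Ki by Cheng–Prusoff, 2–4 experiments.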

Assay [4] can be described thus: Uptake ratio Ki of dopamine relative to serotonin (5-HT) at monoamine transporter.
Assay [5] can be described thus: Uptake ratio Ki of norepinephrine relative to dopamine at monoamine transporter.
Assay [6] concerns the target Norepinephrine transporter (Rattus norvegicus, UniProt Q9WTR4). Kind of assay: Ability to inhibit high affinity reuptake of [3H]-NE (Norepinephrine transporter) into nerve ending synaptosomes prepared from brain regions. The assay is classed as subcellular.

pKi: −log10 of the molar value. A value given as a limit tells only on which side of the number the result lay.

Chain of Sodium-dependent dopamine transporter (P23977 whole entry): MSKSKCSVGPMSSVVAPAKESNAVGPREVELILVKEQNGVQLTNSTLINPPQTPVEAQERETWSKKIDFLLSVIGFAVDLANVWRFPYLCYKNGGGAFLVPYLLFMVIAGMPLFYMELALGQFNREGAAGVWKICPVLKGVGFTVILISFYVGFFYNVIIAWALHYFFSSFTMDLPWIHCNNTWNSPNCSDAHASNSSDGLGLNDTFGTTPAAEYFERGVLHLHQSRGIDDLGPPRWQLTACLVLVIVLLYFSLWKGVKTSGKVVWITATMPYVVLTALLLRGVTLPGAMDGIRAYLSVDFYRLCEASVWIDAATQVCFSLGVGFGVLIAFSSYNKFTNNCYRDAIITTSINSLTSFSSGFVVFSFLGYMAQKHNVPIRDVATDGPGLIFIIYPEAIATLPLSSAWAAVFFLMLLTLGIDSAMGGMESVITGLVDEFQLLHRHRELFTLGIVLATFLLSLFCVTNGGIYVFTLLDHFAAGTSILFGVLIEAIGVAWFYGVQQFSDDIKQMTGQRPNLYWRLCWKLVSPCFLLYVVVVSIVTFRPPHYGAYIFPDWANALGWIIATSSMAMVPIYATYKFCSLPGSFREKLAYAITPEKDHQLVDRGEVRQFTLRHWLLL
Chain of Sodium-dependent serotonin transporter (P31652 whole entry): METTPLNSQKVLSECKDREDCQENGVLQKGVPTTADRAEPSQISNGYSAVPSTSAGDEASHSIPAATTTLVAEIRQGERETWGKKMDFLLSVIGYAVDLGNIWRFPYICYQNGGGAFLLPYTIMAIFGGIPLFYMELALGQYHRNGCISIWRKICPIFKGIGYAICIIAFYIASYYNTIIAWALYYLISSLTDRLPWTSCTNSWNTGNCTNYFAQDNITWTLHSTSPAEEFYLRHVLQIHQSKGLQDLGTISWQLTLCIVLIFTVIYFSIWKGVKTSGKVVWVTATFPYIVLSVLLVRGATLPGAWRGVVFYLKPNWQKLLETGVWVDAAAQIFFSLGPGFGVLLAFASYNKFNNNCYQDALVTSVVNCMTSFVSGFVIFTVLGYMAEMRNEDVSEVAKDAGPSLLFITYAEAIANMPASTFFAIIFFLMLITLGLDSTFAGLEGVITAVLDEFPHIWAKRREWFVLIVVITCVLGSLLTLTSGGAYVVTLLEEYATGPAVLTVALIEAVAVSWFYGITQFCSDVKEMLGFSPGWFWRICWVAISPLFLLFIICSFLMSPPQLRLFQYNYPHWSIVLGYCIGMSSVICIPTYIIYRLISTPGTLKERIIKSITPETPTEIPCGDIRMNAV
Chain of Norepinephrine transporter (Q9WTR4 whole entry): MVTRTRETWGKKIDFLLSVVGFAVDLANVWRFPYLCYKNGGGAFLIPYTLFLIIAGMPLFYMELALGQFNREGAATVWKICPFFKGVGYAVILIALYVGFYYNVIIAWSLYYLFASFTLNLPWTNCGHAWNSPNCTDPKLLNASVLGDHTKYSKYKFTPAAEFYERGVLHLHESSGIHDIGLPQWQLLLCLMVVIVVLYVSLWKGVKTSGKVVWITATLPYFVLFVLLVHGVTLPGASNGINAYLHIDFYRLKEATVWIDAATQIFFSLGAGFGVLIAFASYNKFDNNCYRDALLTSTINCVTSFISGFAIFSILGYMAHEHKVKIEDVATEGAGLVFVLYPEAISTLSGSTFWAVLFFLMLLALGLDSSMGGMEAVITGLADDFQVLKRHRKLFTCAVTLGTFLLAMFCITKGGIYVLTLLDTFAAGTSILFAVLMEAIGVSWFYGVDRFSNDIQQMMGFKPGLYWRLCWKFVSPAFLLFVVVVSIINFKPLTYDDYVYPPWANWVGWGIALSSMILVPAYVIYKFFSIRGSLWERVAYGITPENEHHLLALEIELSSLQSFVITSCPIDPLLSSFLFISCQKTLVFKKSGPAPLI

For the molecule `Clc1ccc(/C=C2\CN3C4CCC3C(/C=C\c3ccccc3)C2C4)cc1Cl` (stereo not given), the pKi in assay [1] is 5.68; in assay [3] it was 6.61; in assay [6], 5.55. Also, the Ratio in assay [2] came to 11.4; in assay [4], 8.6; in assay [5], 1.32.

As to `COC(=O)C1C2CC3CCC1N3C/C2=C\c1cccc(Cl)c1` (stereo not given), the pKi in assay [1] was 5.11; in assay [3] it was 7.27; in assay [6], 6.64. Besides, the Ratio was 4.3 in assay [2], 145 in assay [4] and 0.03 in assay [5].

Take `COC(=O)C1C2CC3CCC1N3C/C2=C\c1ccc(C)c(Cl)c1` (stereo not given): the values for the pKi in assay [1], in assay [3] and in assay [6] were below 5.00, 8.19 and 6.70, respectively. Further, the Ratio is 31 in assay [2], above 1560 in assay [4] and below 0.02 in assay [5].

Take `COC(=O)C1C2CC3CCC1N3C/C2=C\c1ccc(F)c(F)c1` (stereo not given): the negative-log Ki (pKi) was 5.13 in assay [1], 7.00 in assay [3] and 6.40 in assay [6]. The Ratio in assay [2] is 3.9; in assay [4] it was 73.7; in assay [5], 0.05.

On to `O=C(OCC1C2CC3CCC1N3C/C2=C\c1cccc(Cl)c1)c1ccccc1` (stereo not given), for which the results for the pKi in assay [1], in assay [3] and in assay [6] were 5.39, 7.96 and 5.18, respectively. In addition, the figures for the Ratio in assay [2], in assay [4] and in assay [5] were 598, 367 and 1.63, respectively.

For `O=C(OCC1C2CC3CCC1N3C/C2=C\c1ccc(Cl)c(Cl)c1)c1ccc(I)cc1` (stereo not given), the pKi was 4.75 in assay [1], 7.31 in assay [3] and 5.07 in assay [6]. Also, the Ratio was determined as 176 in assay [2], 363 in assay [4] and 0.48 in assay [5].

In the case of `O=C(OCC1C2CC3CCC1N3C/C2=C\c1ccc(Br)c(Cl)c1)c1ccccc1` (stereo not given), the negative logarithm of the Ki (pKi) in assay [1] is below 5.00; in assay [3] it was 8.49; in assay [6] it was 5.42. In addition, the Ratio in assay [2] was 1200; in assay [4], above 3120; in assay [5], below 0.38.

In the case of `COC(=O)C1C2CC3CCC1N3C/C2=C\c1cccc2ccccc12` (stereo not given), the pKi in assay [1] is 5.01; in assay [3], 6.92; in assay [6] it was 5.27. The values for the Ratio in assay [2], in assay [4] and in assay [5] were 44, 80.3 and 0.55, respectively.

`COC(=O)C1C2CC3CCC1N3C/C2=C\c1ccc(/C=C2\CN3C4CCC3C(C(=O)OC)C2C4)cc1` (stereo not given): the pKi is 4.41 in assay [1], 6.00 in assay [3] and 4.48 in assay [6]. Further, the Ratio in assay [2] was 34; in assay [4], 39.2; in assay [5], 0.86.

With `CC(=O)OCC1C2CC3CCC1N3C/C2=C\c1ccc2ccccc2c1` (stereo not given), the pKi is 6.19 in assay [1], 8.36 in assay [3] and 6.17 in assay [6]. In addition, the Ratio in assay [2] came out at 153; in assay [4], 148; in assay [5], 1.03.

`CC(=O)OCC1C2CC3CCC1N3C/C2=C\c1ccc(Cl)c(Cl)c1` (stereo not given): the pKi in assay [1] is 5.73; in assay [3] it was 8.80; in assay [6] it was 6.20. Also, the values for the Ratio in assay [2], in assay [4] and in assay [5] were 399, 1170 and 0.34, respectively.

Regarding `O=C(Oc1ccccc1)C1C2CC3CCC1N3C/C2=C\c1ccc(Cl)c(Cl)c1` (stereo not given), the negative-log Ki (pKi) in assay [1] is 5.35; in assay [3], 7.32; in assay [6], 5.62. In addition, the Ratio in assay [2] worked out at 49.9; in assay [4], 91.9; in assay [5], 0.54.

Consider `CN(C)C(=O)C1C2CC3CCC1N3C/C2=C\c1ccc(Cl)c(Cl)c1` (stereo not given), for which the pKi in assay [1] was 5.18; in assay [3] it was 7.54; in assay [6] it was 5.69. In addition, the Ratio in assay [2] came to 69.9; in assay [4], 231; in assay [5], 0.3.

Consider `COC(=O)C1C2CC3CCC1N3C/C2=C\c1ccccc1` (stereo not given), for which the negative logarithm of the Ki (pKi) in assay [1] is 6.32; in assay [3] it was 5.94; in assay [6], 7.28. The results for the Ratio in assay [2], in assay [4] and in assay [5] were 0.05, 0.42 and 0.11, respectively.

Take `COC(=O)C1C2CC3CCC1N3C/C2=C\c1ccc(Br)cc1` (stereo not given): the results for the pKi in assay [1], in assay [3] and in assay [6] were 6.31, 7.96 and 6.75, respectively. Further, the Ratio in assay [2] turned out to be 16; in assay [4] it was 45; in assay [5], 0.36.

With `O=C(OCC1C2CC3CCC1N3C/C2=C\c1ccc(Br)cc1)c1ccccc1` (stereo not given), the pKi in assay [1] was 5.48; in assay [3] it was 8.40; in assay [6], 5.35. For the same molecule, the Ratio was 1130 in assay [2], 835 in assay [4] and 1.35 in assay [5].

Take `CON(C)C(=O)C1C2CC3CCC1N3C/C2=C\c1ccc(Cl)c(Cl)c1` (stereo not given): the results for the pKi in assay [1], in assay [3] and in assay [6] were 5.06, 7.51 and 6.40, respectively. In addition, the Ratio turned out to be 12.9 in assay [2], 281 in assay [4] and 0.05 in assay [5].

As to `O=C(OCC1C2CC3CCC1N3C/C2=C\c1ccc(Cl)c(Cl)c1)c1ccc2ccccc2c1` (stereo not given), the negative-log Ki (pKi) in assay [1] was below 5.00; in assay [3], 8.03; in assay [6] it was 5.23. Also, the Ratio was 640 in assay [2], above 1070 in assay [4] and below 0.6 in assay [5].

In the case of `COC(=O)C1C2CC3CCC1N3C/C2=C\c1ccc(I)c(Cl)c1` (stereo not given), the results for the pKi in assay [1], in assay [3] and in assay [6] were 5.50, 8.74 and 6.57, respectively. The values for the Ratio in assay [2], in assay [4] and in assay [5] were 151, 1740 and 0.09, respectively.

`COC(=O)C1C2CC3CCC1N3C/C2=C\c1ccc2ccccc2c1` (stereo not given): the pKi in assay [1] was 6.13; in assay [3] it was 7.68; in assay [6], 6.80. The Ratio worked out at 7.5 in assay [2], 35 in assay [4] and 0.21 in assay [5].

On to `CC(C)OC(=O)C1C2CC3CCC1N3C/C2=C\c1ccc(Cl)c(Cl)c1` (stereo not given), for which the negative-log Ki (pKi) in assay [1] was 5.89; in assay [3] it was 7.07; in assay [6] it was 6.49. Besides, the Ratio in assay [2] was 3.8; in assay [4], 15; in assay [5] it was 0.25.

For `COC(=O)C1C2CC3CCC1N3C/C2=C\c1cc2ccccc2c2ccccc12` (stereo not given), the negative logarithm of the Ki (pKi) in assay [1] was 5.79; in assay [3] it was 6.63; in assay [6] it was 4.89. In addition, the Ratio is 56 in assay [2], 7 in assay [4] and 7.93 in assay [5].

Regarding `CC(=O)OCC1C2CC3CCC1N3C/C2=C\c1cccc(Cl)c1` (stereo not given), the pKi in assay [1] was 5.22; in assay [3], 7.03; in assay [6] it was 5.93. The values for the Ratio in assay [2], in assay [4] and in assay [5] were 12.7, 64.4 and 0.2, respectively.

In the case of `COC(=O)C1C2CC3CCC1N3C/C2=C\c1cccc(Cl)c1Cl` (stereo not given), the pKi in assay [1] is 6.07; in assay [3], 6.45; in assay [6], 5.92. Further, the Ratio was found to be 3.4 in assay [2], 2.4 in assay [4] and 1.42 in assay [5].

As to `O=C(OCC1C2CC3CCC1N3C/C2=C\c1ccc2ccccc2c1)c1ccccc1` (stereo not given), the pKi was 5.26 in assay [1], 10.00 in assay [3] and 5.49 in assay [6]. The Ratio is 32200 in assay [2], 55300 in assay [4] and 0.58 in assay [5].

For orientation: pKi means the Ki on a negative log10 scale, so that one unit is a factor of ten.
